Source: PubChem (several laboratories)
ABCB1 block = ABCB1 efflux pump inhibitors, primary screen, cell-based, multiplex, flow cytometry, ABCG2 counter-screen | ATP-dependent translocase ABCB1 (Homo sapiens), P08183 | inhibition, % at 6.6 µM | 190,000 tested, 0.067% active | AID 1326, 2008 | CCRF-Adr cells, JC-1 efflux; in the data active = inhibition above about 40%;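 also: higher value means more JC-1 retained so stronger ABCB1 efflux block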
RAM network inh = inhibitors of the yeast RAM network, primary screen, dse1pr::URA3 reporter, 5-FOA selection; S. cerevisiae dse1pr::URA3 reporter, 5-FOA growth OD615, 2 d; analog-sensitive cbk1-as2 kinase mutant strain; inhibition, % at 50 µM; 190,000 tested, 1.8% active;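 active = inhibition above a set limit, 3 SD over mean compound inhibition, cut at about 8.4% in these data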;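 also: inhibition rescues growth on 5-FOA so higher OD means more RAM inhibition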
ABCG2 block = ABCG2 efflux pump inhibitors, primary screen, multiplex with ABCB1, IgMXP3 cells, flow cytometry; Broad substrate specificity ATP-binding cassette transporter ABCG2 (Homo sapiens), Q9UNQ0; JC-1 efflux; inhibition, % at 6.6 µM; 190,000 tested, 0.1% active;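 active = inhibition above 80%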
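Incubation: cells with compound and JC-1, 10 min at 25 °C, rotating, no wash / Test system: IgMXP3 (ABCG2) plus far-red-tagged CCRF-Adr (ABCB1) cells / Compound dosing: one concentration, 6.6 µM final / Also added: JC-1 fluorescent substrate / Evaluation: efflux inhibition in percent versus controls / Detection: flow cytometry, 530 nm JC-1 signal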
L major viab = Leishmania major promastigote growth inhibition, primary screen | Leishmania major promastigotes, resazurin fluorescence viability | 200,000 tested, 9% active | inhibition, % at 10 µM | AID 1063, 2008; in the data active = inhibition above about 50%;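 also: promastigotes grown with compound for 44 hours at 28 °C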
WT yeast gro inh = growth inhibition of WT strain, primary screen, mitochondrial fusion inhibitor project, WT and mutant strains, chemical genetic. inhibition, % at 10 µM. AID 1362, 2008. mitochondrial fusion phenotypic screen. 190,000 tested, 2.1% active; in the data active = inhibition above about 58%; tested in S. cerevisiae
Numbers stand for hits; – = inactive; · = no result given. This is a sample that favours compounds with a hit; in the whole collection about 12% have one here.

SMILES	ABCB1 block	RAM network inh	ABCG2 block	L major viab	WT yeast gro inh
Cn1c(C2=C(O)CN(c3ccccc3)C2=N)nc2ccccc21	–	–	–	–	–
Cc1ccccc1C(=O)N/N=C/c1ccccn1	–	–	–	–	–
CSc1ccc(CN2C(=O)NC3(CCCCCCC3)C2=O)cc1	–	–	–	–	–
Cc1ccc(C(=O)c2c(NC(=O)c3cccnc3)sc3c2CCCC3)cc1	–	–	–	–	61
Cc1ncc([N+](=O)[O-])n1CC(=O)N/N=C/c1ccc(F)cc1	–	–	–	–	–
Cc1ccc(C(=O)OCC(=O)c2c[nH]c3ccccc23)cc1	–	–	–	–	–
COc1cc([C@H]2[C@@H]3CCCC[C@]3(O)CCN2CC(=O)Nc2ccc(C)cc2C)ccc1O	–	–	–	65.4	–
O=C(COC(=O)c1c(Cl)ccc(Cl)c1Cl)NC(=O)NCc1ccccc1	–	–	–	78.8	–
O=C(Oc1ccc(Cl)c2cccnc12)c1ccco1	–	–	–	98.8	–
CN(C)c1nc(N(C)C)nc(N(C#N)CCOc2ccccc2)n1	–	9.8	–	–	–
CCC(C)(C)n1nnnc1C(c1cccnc1)N1CCN(c2cccc(C(F)(F)F)c2)CC1 (stereo not drawn)	–	–	–	95	–
CN1/C(=C\C=[N+](C)c2ccccc2)C(C)(C)c2ccccc21	–	–	–	100.2	–
O=C(Oc1c(Cl)cc(Cl)c2cccnc12)N1CCCCC1	–	–	–	–	–
O=C(NCC(c1cccnc1)N1CCN(c2ccccc2)CC1)c1ccco1 (stereo not drawn)	·	·	·	89.3	·
O=C(N/N=C/c1c[nH]c2ccccc12)c1cccc([N+](=O)[O-])c1	–	–	–	–	–
S=C(NCC1CCCO1)Nc1ccccc1Cl (stereo not drawn)	–	–	–	64	–
O=C(N/N=C/c1ccc2c(c1)OCO2)c1sc2cc(Cl)ccc2c1Cl	–	–	–	–	–
COc1cccc2sc(N(CCCN(C)C)C(=O)c3sc4ccccc4c3Cl)nc12	–	–	–	–	–
O=C1CC(=C2c3ccccc3-c3ccccc32)C(=O)N1CCCCN1CCN(c2ccccc2)CC1	–	–	–	99.4	–
O=C(NCCC1=CCCCC1)C(=O)NCC(c1ccco1)N1CCN(c2ccc(F)cc2)CC1 (stereo not drawn)	–	–	–	80.3	–
CCOC(=O)C1CCN(Cc2ccc(O)c(OC)c2)CC1	–	–	–	84.5	–
COc1ccc(/C=C2\C(=O)NCC(=O)N2Cc2ccccc2)cc1	–	–	–	–	–
COc1cc(NC(=S)NCc2cccnc2)cc(OC)c1	–	–	–	95.8	–
Cc1ccc(N=Cc2cc(Cc3ccccc3Cl)cc([N+](=O)[O-])c2O)c(O)c1	–	–	–	73	–
CCOC(=O)N/N=C(/C)c1ccc([N+](=O)[O-])o1	–	–	–	96	–
SMILES	ABCB1 block	RAM network inh	ABCG2 block	L major viab	WT yeast gro inh
COc1ccccc1OCCN1CSC(=S)N(C)C1	–	–	–	100	–
CCN1C(=O)/C(=C\c2cccn2-c2ccc([N+](=O)[O-])cc2)N(CC)C1=S	–	–	–	–	–
COc1cc([C@H]2[C@@H]3CCCC[C@]3(O)CCN2Cc2ccccc2F)ccc1O	–	–	–	–	–
COc1cccc(N2CCN(C(=S)NCc3ccco3)CC2)c1	–	–	–	–	–
CCC1=[N+](C)c2cccc3cccc(c23)N1C	–	–	–	–	59.1
N#CC1=C(N)OC2=C(CCc3ccccc32)C1c1ccccc1 (stereo not drawn)	–	–	–	–	–
Cc1onc(-c2c(F)cccc2Cl)c1C(=O)OCn1nnc2ccccc2c1=O	–	–	–	99	–
O=[N+]([O-])c1ccccc1S(=O)(=O)Oc1ccccc1/C=N/n1cnnc1	·	–	–	72.2	–
COc1ccccc1CN1CCN(Cc2nc(Cc3ccccc3)no2)CC1	–	–	–	–	–
